# Assays:
# rat stomach fundus = experiment: Gastric contraction assay; conditions: for biological activity in fundus strip contraction: concentrations up to 10μM
# C3aR1 receptor = experiment: Photoaffinity cross-linking of modified TLQP-21 peptide; type: binding, mouse; conditions: membranes from 3T3 cells, UV 365 nm 30 min; Figure 1B
# human C3aR1 = biological target: T1, human C3aR1 (Homo sapiens, UniProt Q16581); experiment: β-arrestin recruitment assay in HTLA cells transfected with the C3aR1 receptor; type: cell-based; conditions: for EC50 times lower than that of C3a: human C3aR1, relative to C3a
# T1 sequence (Q16581 1-482): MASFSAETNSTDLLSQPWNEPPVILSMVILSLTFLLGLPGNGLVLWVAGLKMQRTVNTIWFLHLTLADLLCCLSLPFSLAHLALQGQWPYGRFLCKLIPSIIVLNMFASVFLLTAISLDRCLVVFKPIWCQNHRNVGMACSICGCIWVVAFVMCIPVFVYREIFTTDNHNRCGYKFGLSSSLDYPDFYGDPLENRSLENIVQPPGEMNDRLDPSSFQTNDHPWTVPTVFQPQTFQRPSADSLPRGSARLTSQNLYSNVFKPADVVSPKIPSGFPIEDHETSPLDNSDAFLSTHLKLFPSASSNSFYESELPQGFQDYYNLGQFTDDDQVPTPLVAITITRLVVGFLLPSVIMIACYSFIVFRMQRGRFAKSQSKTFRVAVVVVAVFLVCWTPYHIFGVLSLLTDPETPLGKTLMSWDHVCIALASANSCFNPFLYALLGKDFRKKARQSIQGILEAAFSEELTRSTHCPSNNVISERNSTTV
# 3T3L1 adipocytes = experiment: Lipolysis assay in 3T3L1 adipocytes; type: cell-based, mouse; conditions: with isoproterenol, 3 hours incubation at 37°C
# Outline: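 Adipocytes at day 8 of differentiation in 6-well plates. Starved 3 h in KRH with 1% BSA, then exposed to test compound with or without agonists/antagonists in KRH with 4% BSA. Media collected and heated at 60°C for 20 min to stop enzyme activity. Cells kept for protein content, or trypsinised for diameter and viability. At least three independent replicates.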
# AMPK phosphorylation = experiment: AMPK phosphorylation, western blotting in 3T3L1 adipocytes; type: cell-based, mouse; conditions: anti-Phospho-AMPK(Thr172) western blot
# Outline: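 3T3-L1 cells from ATCC, differentiated to adipocytes with fetal bovine serum, dexamethasone, methylisobutylxanthine and insulin. Extracts (about 5×10^5 cells) taken up in SDS reducing sample buffer and run on NuPAGE. Primary antibody overnight at 4°C; tubulin as loading probe; peroxidase-coupled donkey secondaries. Semi-quantitative densitometry; ANOVA with Tukey post hoc tests.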
molecule,measurement,setting,value
TLQPPASSRRR [TLQP-11],biological activity in fundus strip contraction,rat stomach fundus,zero response
TLQPPASSRRRHFHHALPAAR [P19A],biological activity (response) in fundus strip contraction,"rat stomach fundus; 3μM, compared to mouse TLQP-21",19%
same,biological activity (response) in fundus strip contraction,rat stomach fundus; 6μM,35%
TLQPPASSRRRHFHHALAPAR [P18A],biological activity (response) in fundus strip contraction,"rat stomach fundus; 3μM, compared to mouse TLQP-21",~ 65%
N=C(N)NCCC[C@H](NC(=O)COCC(c1ccccc1)c1ccccc1)C(=O)O [SB290157],cross-linking efficiency of modified TLQP-21 peptide in presence of antagonist,C3aR1 receptor,substantial reduction
CC(C)C[C@H](NC(=O)[C@H](C)NC(=O)[C@H](CO)NC(=O)[C@@H]1CCCN1C(=O)[C@@H]1CCCN1C(=O)[C@H](CCC(N)=O)NC(=O)[C@H](CC(C)C)NC(=O)[C@@H](N)[C@@H](C)O)C(=O)N[C@@H](CCCNC(=N)N)C(=O)N[C@@H](CCCNC(=N)N)C(=O)N[C@@H](CCCNC(=N)N)C(=O)N[C@@H](Cc1c[nH]cn1)C(=O)N[C@@H](Cc1ccc(O)cc1)C(=O)N[C@@H](Cc1c[nH]cn1)C(=O)N[C@@H](Cc1c[nH]cn1)C(=O)N[C@@H](C)C(=O)N[C@@H](CC(C)C)C(=O)N1CCC[C@H]1C(=O)N1CCC[C@H]1C(=O)N[C@@H](CO)C(=O)N[C@@H](CCCNC(=N)N)C(=O)O [human TLQP-21],EC50 times lower than that of C3a,human C3aR1,approximately 22 times
TLQPPASSRRRHFHHALPPAA [R21A],biological activity in fundus strip contraction,rat stomach fundus,complete loss of activity
same,block of the activity of a subsequent infusion of TLQP-21 (C3aR1 antagonism),"rat stomach fundus; fundus strips, mutant given before TLQP-21",does not block
same,potentiation of isoproterenol-induced lipolysis,3T3L1 adipocytes,does not potentiate
same,potentiation of AMPK phosphorylation,AMPK phosphorylation,does not potentiate
CC(C)C[C@H](NC(=O)[C@@H](N)[C@@H](C)O)C(=O)N[C@@H](CCC(N)=O)C(=O)N1CCC[C@H]1C(=O)N1CCC[C@H]1C(=O)N[C@@H](C)C(=O)N[C@@H](CO)C(=O)N[C@@H](CO)C(=O)N[C@@H](CCCNC(=N)N)C(=O)N[C@@H](CCCNC(=N)N)C(=O)N[C@@H](CCCNC(=N)N)C(=O)N[C@@H](Cc1c[nH]cn1)C(=O)N[C@@H](Cc1ccccc1)C(=O)N[C@@H](Cc1c[nH]cn1)C(=O)N[C@@H](Cc1c[nH]cn1)C(=O)N[C@@H](C)C(=O)N[C@@H](CC(C)C)C(=O)N1CCC[C@H]1C(=O)N1CCC[C@H]1C(=O)N[C@@H](C)C(=O)N[C@@H](CCCNC(=N)N)C(=O)O [TLQP-21],EC50 times lower than that of C3a,human C3aR1,approximately 3 times
"C3a: human C3a peptide, first ligand identified for the C3aR1 [reference compound]",EC50,"human C3aR1; HTLA cells transfected with human C3aR1, Figure 1C",3000 nM
HFHHALPPAR [HFHH-10],biological activity (response) in fundus strip contraction,"rat stomach fundus; 3μM, compared to mouse TLQP-21",~ 3%
same,biological activity (response) in fundus strip contraction,rat stomach fundus; 6μM,62%
same,biological activity (response) in fundus strip contraction,rat stomach fundus; 10μM,75%

# From publication PMC4353613 (Structure (London, England : 1993), 2014)
